Compound activity deposited in PubChem by several laboratories.
APJ agonist = agonists of human APJ apelin receptor | CHO-K1 APJ PathHunter beta-arrestin, luminescence; 0% DMSO wells, 100% apelin | activation, % at 20 µM | hit rate 0.11% among 330,000 | AID 2520;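 active = activation more than six SD over the plate average, tested at 20 µM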;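 also: 0% = DMSO alone and 100% = apelin-13 at 10 nM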
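system = engineered CHO-K1 APJ arrestin reporter cells | input = 1000 cells per well | timing = overnight seeding, 90 min compound at 25 °C, 1 h detection | measured by = enzyme-fragment complementation luminescence | read-out = beta-arrestin recruitment to APJ as agonist activity, luminescent signal | control set = negative DMSO alone, positive Apelin-13 at 10 nM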
CCR6 antag = blocks CCL20-driven beta-arrestin recruitment at human CCR6; hit rate 0.49% among 340,000; AID 493098; P51684; inhibition, % at 20 µM; CHO-K1 CCR6 PathHunter beta-arrestin, luminescence, CCL20-stimulated;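 active = compounds whose inhibition of the agonist-driven luminescence signal at 20 µM reaches about 50%, limit read from the data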;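 also: cells stimulated with CCL20 at 14 nM final; plate controls were DMSO with CCL20 for no effect and DMSO without agonist for full effect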
B2AR ag = human beta-2 adrenergic receptor agonism by FAP. P07550. Am2.2-beta2AR cells, FAP receptor internalization, flow cytometry. response, % (no concentration beside the values). hit rate 0.43% among 340,000;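 active = response above a set limit, near 3 SD of response in nonfluorescent compounds, cut at about 42% in these data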
Target sequence (P07550 whole entry, looked up): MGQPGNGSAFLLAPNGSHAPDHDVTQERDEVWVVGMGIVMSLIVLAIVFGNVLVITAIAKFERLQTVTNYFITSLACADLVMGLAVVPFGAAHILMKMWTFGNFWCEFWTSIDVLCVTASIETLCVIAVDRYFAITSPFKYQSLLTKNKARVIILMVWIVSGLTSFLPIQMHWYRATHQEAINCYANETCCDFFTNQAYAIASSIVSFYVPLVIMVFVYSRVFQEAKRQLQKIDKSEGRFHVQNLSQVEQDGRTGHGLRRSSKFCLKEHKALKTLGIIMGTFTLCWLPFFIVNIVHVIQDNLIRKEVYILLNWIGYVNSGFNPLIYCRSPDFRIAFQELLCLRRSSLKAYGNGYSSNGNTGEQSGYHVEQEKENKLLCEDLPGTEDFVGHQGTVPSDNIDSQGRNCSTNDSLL
CXCR6 inh = CXCR6 (human) receptor inhibition; CHO-K1 PathHunter CXCR6 beta-arrestin, luminescence; hit rate 0.36% among 360,000; O00574; inhibition, % at 20 µM; in the data active = inhibition above about 34%, passing the limit was not always enough;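 also: antagonist mode with CXCL16 agonist at 10 nM final; 0% = 10 nM CXCL16 with DMSO and 100% = unstimulated wells without agonist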
EBI2 antag = EBI2 (human) antagonism | hit rate 0.81% among 360,000 | EBI2 beta-arrestin recruitment, luminescence, 7a,25-OHC stimulated | AID 651636 | inhibition, % at 5 µM | P32249; in the data active = inhibition above about 38%;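 also: enzyme fragment complementation signal reports receptor beta-arrestin coupling in cells; 0% = agonist plus DMSO wells and 100% = wells without agonist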
APJ antagonist = antagonists of human APJ apelin receptor | P35414 | CHO-K1 APJ beta-arrestin complementation, luminescence | inhibition, % at 20 µM | hit rate 0.32% among 330,000;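 active = inhibition above about 40% at 20 µM, limit read from the data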;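 also: cells challenged with 10 nM apelin-13 agonist together with compound; plate controls were apelin-13 plus DMSO wells for no effect and DMSO wells lacking apelin-13 for full effect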
EBI2 conf = confirmation of human EBI2 receptor antagonists; inhibition, % at 5 µM; EBI2 beta-arrestin luminescence, 7a,25-OHC antagonism; hit rate 29% among 2,400; AID 651997; shares compounds with EBI2 antag;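 active = inhibition of at least 50%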
EBI2 ag = counter-screen for EBI2 antagonists: EBI2 agonist activity. 2,400 tested, under 10 active. activation, % at 5 µM. EBI2-expressing cells, agonist mode, luminescence, 60 min; 0% vehicle, 100% 7α,25-dihydroxycholesterol control. shares compounds with EBI2 antag;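 active = activation of at least 50%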
bGal counter = counter-screen for EBI2 antagonists: E. coli beta-galactosidase inhibition; shares compounds with EBI2 antag; purified beta-galactosidase, luminescent Galacton Star, 15 min; inhibition, % at 5 µM; hit rate 1% among 2,400; AID 652176;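 active = replicate-average signal at least 3 plate SD below neutral wells, shown as high inhibition, flagging enzyme-inhibiting false positives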;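 also: 0% = DMSO wells with enzyme and 100% = wells lacking enzyme; higher means stronger loss of beta-gal luminescence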
Numbers without * were called inactive; . = not tested or not shown. The list is not random: actives were taken first. Their share in the collection is about 1.8%.

SMILES | APJ agonist | CCR6 antag | B2AR ag | CXCR6 inh | EBI2 antag | APJ antagonist | EBI2 conf | EBI2 ag | bGal counter
CCOC(=O)c1c(NC(=S)NC(=O)c2cnn(CC)c2)sc2c1CCC(C)C2 (configuration not stated) | -6 | -9 | 10 | -9 | 46* | 14 | 30 | 0 | 3
O=C(O)CC1(O)C(=O)N(Cc2ccccc2)c2ccccc21 (configuration not stated) | 0 | 0 | -3 | 6 | 0 | 2 | . | . | .
Cc1c2cc[n+](CCN3CCCCC3)cc2c(C)c2c1[nH]c1ccc(O)cc12 | . | -11 | -5 | 8 | -6 | . | . | . | .
S=C(NCC1CCCO1)N1CCN(c2nc(-c3ccc(Cl)cc3)cs2)CC1 (configuration not stated) | 1 | -15 | 3 | -3 | 86* | -15 | 66* | 2 | 5
CCOc1ccc(CCN2C(=O)C(=O)N([C@H](CCCN(C)Cc3ccccc3)CNCc3ccccc3)C[C@@H]2C(C)C)cc1 | -5 | . | . | . | . | 5 | . | . | .
Cc1ccc(/C=C/C(=O)NC(=S)N2CCN(c3ccc(F)cc3)CC2)cc1 | -3 | -6 | 2 | -8 | 48* | -14 | 21 | -1 | -10
COc1cccc(NC(=O)N2CCc3nc(Nc4cc(Cl)cc(Cl)c4)ncc3C2)c1 | . | . | . | -3 | 24 | . | . | . | .
Cc1cccc(OCC(=O)Nc2ccccc2N2CCCCC2)c1C | -2 | 40 | -6 | 7 | 43* | -7 | 11 | -1 | -8
CC(C)c1ccc(S(=O)(=O)N2CCN(C(=O)c3cc(-c4ccccc4)n[nH]3)CC2)cc1 | -3 | 21 | -1 | 8 | 75* | -52 | 34 | -1 | -12
COCCOc1ccc(C(F)(F)F)cc1NC(=O)COC(=O)Cc1c[nH]c2ccccc12 | 2 | 11 | 10 | -2 | 82* | 0 | 34 | 1 | 4
C=CCNC(=O)c1ccc(C2SCC(=O)N2Cc2ccccc2)cc1 (configuration not stated) | -2 | -1 | -2 | -7 | 5 | 12 | . | . | .
COc1ccc(-n2c(Cc3cccn3C)nnc2SCC(=O)Nc2cccc(F)c2)cc1 | -6 | 12 | -4 | 1 | 56* | 26 | 7 | -1 | -9
CC(NC(=O)/C=C/c1ccc(Br)cc1)c1ccccc1 (configuration not stated) | 1 | 5 | -3 | -11 | 44* | -11 | 24 | -1 | -14
CCOc1ccccc1NC(=O)CNC(=O)c1nn(-c2ccc(OC)c(OC)c2)c(=O)c2ccccc12 | 3 | -3 | 10 | 2 | -9 | 17 | . | . | .
COc1ccc(-n2cc(-c3ccc(Br)cc3)[nH]c2=S)cc1 | -1 | -7 | -3 | 1 | 79* | -6 | 52* | -2 | -8
CCOC(=O)N1CCN(C(=O)c2cc3cc(C)ccc3[nH]2)CC1 | -3 | -14 | -9 | 6 | 88* | -5 | 67* | 0 | 7
Cc1ccc(SCC(=O)NCCC2=CCCCC2)cc1 | -2 | 4 | 1 | 1 | 38* | 1 | 31 | 2 | 0
O=C1C=C(c2cccc(Cl)c2)C[C@@H](c2ccc(Cl)cc2)C1 | -3 | 25 | 25 | 2 | 53* | -5 | 25 | -2 | -6
Cc1cc(NS(=O)(=O)c2ccc(NC(=O)c3ccc(Cl)cc3Cl)cc2)no1 | 4 | 2 | 10 | -4 | 2 | 0 | . | . | .
Cc1ccccc1N(CC(=O)NCCSc1ccccn1)S(=O)(=O)c1ccccc1 | 0 | -1 | -1 | -3 | 8 | 4 | . | . | .
Cc1cccc(C2CC3(CC(C)(C)NC(=S)N3)Oc3cc(O)ccc32)c1 (configuration not stated) | -1 | 18 | -5 | 14 | 0 | 10 | . | . | .
Clc1ccc(OCc2nnnn2-c2ccccc2)cc1 | -5 | 22 | -4 | -2 | 79* | 7 | 54* | 2 | 4
O=C(c1cc2ccccc2o1)N1CCN(Cc2nc3ccccc3s2)CC1 | . | . | . | -3 | 68* | . | 55* | 0 | -1
O=C(CSc1ccc(Br)cc1)N1CCN(C(=O)c2ccco2)CC1 | -2 | 4 | -13 | -7 | 83* | -18 | 69* | 0 | 2
COC(=O)c1ccccc1N(C)S(=O)(=O)c1cc2c3c(c1)CCC(=O)N3CCC2 | 9 | 10 | 7 | 2 | -3 | 16 | . | . | .
SMILES | APJ agonist | CCR6 antag | B2AR ag | CXCR6 inh | EBI2 antag | APJ antagonist | EBI2 conf | EBI2 ag | bGal counter
CC(=O)N1N=C(c2ccccc2)CC1c1cn(Cc2ccccc2)c2ccccc12 (configuration not stated) | -1 | 18 | . | 8 | 49* | -2 | 29 | -1 | -1
COc1ccc(C(=O)/C=C2\C(=O)Nc3ccc(Br)cc32)cc1 | . | 21 | 2 | 36 | 78* | . | 70* | 0 | -10
COc1cccc(Cn2cc(-c3cccc(C(F)(F)F)c3)nn2)c1 | -2 | 16 | -3 | -3 | 5 | -3 | . | . | .
COc1ccccc1Cc1c(-c2ccco2)nc2cc(C)c(Br)c(C)n12 | . | . | . | 1 | 3 | . | . | . | .
COc1ccc(CNC(=O)C2CCN(S(=O)(=O)c3ccc4c(c3)N(C(C)=O)CCO4)CC2)cc1 | -1 | 9 | -2 | -8 | 73* | 28 | 46 | 1 | 3
O=[N+]([O-])c1ccc(Cl)cc1C=NNc1ccccn1 | . | 9 | -12 | -8 | -7 | . | . | . | .
CCn1c(SCc2ccccc2Cl)nc2nc3c(cc2c1=O)CCCC3 | . | 23 | 14 | 20 | 57* | . | 41 | 0 | 3
CCc1ccc(NC(=S)Nc2cccc(OC)c2)cc1 | -5 | 6 | 8 | 9 | 50* | -5 | 21 | 2 | 4
CNC(=S)N1N=C(c2ccc(OC)cc2)CC1c1ccc(N(C)C)cc1 (configuration not stated) | -5 | 21 | -7 | 4 | 87* | 3 | 81* | 2 | 2
CCCCOc1ccc(CN2CCSCC2)cc1 | -4 | 6 | -8 | -2 | -19 | 16 | . | . | .
Cc1ccc(OCC(=O)N2CCN(C(=O)c3ccco3)CC2)cc1 | -4 | 10 | -3 | 4 | 52* | -14 | 23 | 3 | 7
CC(C)NCC(O)COCCOc1ccc(Cl)cc1 (configuration not stated) | 0 | 0 | -2 | -3 | -8 | 10 | . | . | .
S=C(N/N=C/c1ccccc1Cl)Nc1ccccc1 | -3 | 32 | 0 | 12 | 43* | 33 | 37 | 1 | 4
